# Measured values from ChEMBL document CHEMBL5143728, “Next-Generation Diprovocims with Potent Human and Murine TLR1/TLR2 Agonist Activity That Activate the Innate and Adaptive Immune Response” (J Med Chem, 2022).
# Key:
# Toll-like receptor 1/2 = Toll-like receptor 1/2 (Homo sapiens, UniProt O60603+Q15399); experiment: Agonist activity at TLR1/TLR2 in human THP-1 derived macrophages assessed as stimulation of TNF alpha release measured for 4 hrs by ELISA based assay relative to diprovocim-1; format: cell-based; design: Activity: concentration or dose not given beside the values
# Summary of the method: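 THP-1 cells differentiated with 100 nM PMA in RPMI/10% FBS for 24 h, washed, then rested 24 h in fresh medium. Seeded at 0.5 × 10⁵ cells/well and exposed to graded compound concentrations for 4 h, with final DMSO held at 0.1%. LPS served as positive control and DMSO as negative control. Supernatant human TNF-α was read by ELISA. EC50 from duplicate means.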
# [1] = molecular target: Toll-like receptor 1/2 (Mus musculus) (UniProt Q9QUN7+Q9EPQ1); experiment: Agonist activity at TLR1/TLR2 in wild type C57BL/6J mouse macrophages assessed as stimulation of TNF alpha release measured for 4 hrs by ELISA based assay relative to diprovocim-1; format: cell-based; design: Activity: concentration or dose not given beside the values; settings: Macrophage
# Summary of the method: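 Thioglycolate-elicited peritoneal macrophages from wild type C57BL/6J mice, harvested by PBS lavage 4 d after i.p. 4% thioglycolate. Cultured in DMEM/10% FBS at 37 °C, 5% CO2, seeded at 1 × 10⁵ cells/well and exposed to graded compound concentrations for 4 h, with final DMSO ≤0.5% held constant. LPS served as positive control. Supernatant mouse TNF-α was read by ELISA. EC50 from duplicate means.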
SMILES,Activity (Toll-like receptor 1/2; filed as agonist) [%],Activity ([1]; filed as agonist) [%],Activity (Toll-like receptor 1/2) [%],Activity [1] [%]
O=C(OCCCCCCCCCCCCNC(=O)[C@@H]1CN(C(=O)c2ccc(C(=O)N3C[C@@H](C(=O)N[C@H]4C[C@@H]4c4ccccc4)[C@H](C(=O)N[C@H]4C[C@@H]4c4ccccc4)C3)cc2)C[C@H]1C(=O)N[C@H]1C[C@@H]1c1ccccc1)c1ccc(O)cc1,100,540,,
C[C@H](NC(=O)OC(C)(C)C)C(=O)OCCCCCCCCCCCCNC(=O)[C@@H]1CN(C(=O)c2ccc(C(=O)N3C[C@@H](C(=O)N[C@H]4C[C@@H]4c4ccccc4)[C@H](C(=O)N[C@H]4C[C@@H]4c4ccccc4)C3)cc2)C[C@H]1C(=O)N[C@H]1C[C@@H]1c1ccccc1,80,200,,
CC(=O)OCCCCCCCCCCCCNC(=O)[C@@H]1CN(C(=O)c2ccc(C(=O)N3C[C@@H](C(=O)N[C@H]4C[C@@H]4c4ccccc4)[C@H](C(=O)N[C@H]4C[C@@H]4c4ccccc4)C3)cc2)C[C@H]1C(=O)N[C@H]1C[C@@H]1c1ccccc1,90,140,,
CC(C)(C)OC(=O)c1ccc(C(=O)OCCCCCCCCCCCCNC(=O)[C@@H]2CN(C(=O)c3ccc(C(=O)N4C[C@@H](C(=O)N[C@H]5C[C@@H]5c5ccccc5)[C@H](C(=O)N[C@H]5C[C@@H]5c5ccccc5)C4)cc3)C[C@H]2C(=O)N[C@H]2C[C@@H]2c2ccccc2)cc1,90,190,,
CC(C)(C)OC(=O)N[C@@H](CCCCNC(=O)OCC1c2ccccc2-c2ccccc21)C(=O)OCCCCCCCCCCCCNC(=O)[C@@H]1CN(C(=O)c2ccc(C(=O)N3C[C@@H](C(=O)N[C@H]4C[C@@H]4c4ccccc4)[C@H](C(=O)N[C@H]4C[C@@H]4c4ccccc4)C3)cc2)C[C@H]1C(=O)N[C@H]1C[C@@H]1c1ccccc1,100,200,,
NC(=O)CCCCCCCCCCCNC(=O)[C@@H]1CN(C(=O)c2ccc(C(=O)N3C[C@@H](C(=O)N[C@H]4C[C@@H]4c4ccccc4)[C@H](C(=O)N[C@H]4C[C@@H]4c4ccccc4)C3)cc2)C[C@H]1C(=O)N[C@H]1C[C@@H]1c1ccccc1,110,120,,
C[C@@H](NC(=O)OC(C)(C)C)C(=O)OCCCCCCCCCCCCNC(=O)[C@@H]1CN(C(=O)c2ccc(C(=O)N3C[C@@H](C(=O)N[C@H]4C[C@@H]4c4ccccc4)[C@H](C(=O)N[C@H]4C[C@@H]4c4ccccc4)C3)cc2)C[C@H]1C(=O)N[C@H]1C[C@@H]1c1ccccc1,110,200,,
CC(C)(C)OC(=O)N[C@@H](COCc1ccccc1)C(=O)OCCCCCCCCCCCCNC(=O)[C@@H]1CN(C(=O)c2ccc(C(=O)N3C[C@@H](C(=O)N[C@H]4C[C@@H]4c4ccccc4)[C@H](C(=O)N[C@H]4C[C@@H]4c4ccccc4)C3)cc2)C[C@H]1C(=O)N[C@H]1C[C@@H]1c1ccccc1,100,370,,
CN(CC(=O)OCCCCCCCCCCCCNC(=O)[C@@H]1CN(C(=O)c2ccc(C(=O)N3C[C@@H](C(=O)N[C@H]4C[C@@H]4c4ccccc4)[C@H](C(=O)N[C@H]4C[C@@H]4c4ccccc4)C3)cc2)C[C@H]1C(=O)N[C@H]1C[C@@H]1c1ccccc1)C(=O)OC(C)(C)C,100,110,,
CC(C)(C)OC(=O)/C=C/C(=O)NCC(=O)OCCCCCCCCCCCCNC(=O)[C@@H]1CN(C(=O)c2ccc(C(=O)N3C[C@@H](C(=O)N[C@H]4C[C@@H]4c4ccccc4)[C@H](C(=O)N[C@H]4C[C@@H]4c4ccccc4)C3)cc2)C[C@H]1C(=O)N[C@H]1C[C@@H]1c1ccccc1,90,110,,
[N-]=[N+]=NCCCCCCCCCCCCNC(=O)[C@@H]1CN(C(=O)c2ccc(C(=O)N3C[C@@H](C(=O)N[C@H]4C[C@@H]4c4ccccc4)[C@H](C(=O)N[C@H]4C[C@@H]4c4ccccc4)C3)cc2)C[C@H]1C(=O)N[C@H]1C[C@@H]1c1ccccc1,,50,30,
Nc1ccc(C(=O)OCCCCCCCCCCCCNC(=O)[C@@H]2CN(C(=O)c3ccc(C(=O)N4C[C@@H](C(=O)N[C@H]5C[C@@H]5c5ccccc5)[C@H](C(=O)N[C@H]5C[C@@H]5c5ccccc5)C4)cc3)C[C@H]2C(=O)N[C@H]2C[C@@H]2c2ccccc2)cc1,100,300,,
C#CCCCCCCCCCCCCNC(=O)[C@@H]1CN(C(=O)c2ccc(C(=O)N3C[C@@H](C(=O)N[C@H]4C[C@@H]4c4ccccc4)[C@H](C(=O)N[C@H]4C[C@@H]4c4ccccc4)C3)cc2)C[C@H]1C(=O)N[C@H]1C[C@@H]1c1ccccc1,120,180,,
O=C(COCc1ccccc1)OCCCCCCCCCCCCNC(=O)[C@@H]1CN(C(=O)c2ccc(C(=O)N3C[C@@H](C(=O)N[C@H]4C[C@@H]4c4ccccc4)[C@H](C(=O)N[C@H]4C[C@@H]4c4ccccc4)C3)cc2)C[C@H]1C(=O)N[C@H]1C[C@@H]1c1ccccc1,130,220,,
CC(C)(C)OC(=O)NCC(=O)NCC(=O)OCCCCCCCCCCCCNC(=O)[C@@H]1CN(C(=O)c2ccc(C(=O)N3C[C@@H](C(=O)N[C@H]4C[C@@H]4c4ccccc4)[C@H](C(=O)N[C@H]4C[C@@H]4c4ccccc4)C3)cc2)C[C@H]1C(=O)N[C@H]1C[C@@H]1c1ccccc1,110,110,,
O=C(O)/C=C/C(=O)NCC(=O)OCCCCCCCCCCCCNC(=O)[C@@H]1CN(C(=O)c2ccc(C(=O)N3C[C@@H](C(=O)N[C@H]4C[C@@H]4c4ccccc4)[C@H](C(=O)N[C@H]4C[C@@H]4c4ccccc4)C3)cc2)C[C@H]1C(=O)N[C@H]1C[C@@H]1c1ccccc1,100,60,,
Nc1ccc(COCCCCCCCCCCCCNC(=O)[C@@H]2CN(C(=O)c3ccc(C(=O)N4C[C@@H](C(=O)N[C@H]5C[C@@H]5c5ccccc5)[C@H](C(=O)N[C@H]5C[C@@H]5c5ccccc5)C4)cc3)C[C@H]2C(=O)N[C@H]2C[C@@H]2c2ccccc2)cc1,90,130,,
O=C(O)CNC(=O)CCCCCCCCCCCNC(=O)[C@@H]1CN(C(=O)c2ccc(C(=O)N3C[C@@H](C(=O)N[C@H]4C[C@@H]4c4ccccc4)[C@H](C(=O)N[C@H]4C[C@@H]4c4ccccc4)C3)cc2)C[C@H]1C(=O)N[C@H]1C[C@@H]1c1ccccc1,110,,,30
CC(C)(C)OC(=O)NCC(=O)NCCCCCCCCCCCCNC(=O)[C@@H]1CN(C(=O)c2ccc(C(=O)N3C[C@@H](C(=O)N[C@H]4C[C@@H]4c4ccccc4)[C@H](C(=O)N[C@H]4C[C@@H]4c4ccccc4)C3)cc2)C[C@H]1C(=O)N[C@H]1C[C@@H]1c1ccccc1,90,90,,
N#CCC(=O)OCCCCCCCCCCCCNC(=O)[C@@H]1CN(C(=O)c2ccc(C(=O)N3C[C@@H](C(=O)N[C@H]4C[C@@H]4c4ccccc4)[C@H](C(=O)N[C@H]4C[C@@H]4c4ccccc4)C3)cc2)C[C@H]1C(=O)N[C@H]1C[C@@H]1c1ccccc1,130,120,,
CC(C)(C)OCC(=O)OCCCCCCCCCCCCNC(=O)[C@@H]1CN(C(=O)c2ccc(C(=O)N3C[C@@H](C(=O)N[C@H]4C[C@@H]4c4ccccc4)[C@H](C(=O)N[C@H]4C[C@@H]4c4ccccc4)C3)cc2)C[C@H]1C(=O)N[C@H]1C[C@@H]1c1ccccc1,100,230,,
NCC(=O)OCCCCCCCCCCCCNC(=O)[C@@H]1CN(C(=O)c2ccc(C(=O)N3C[C@@H](C(=O)N[C@H]4C[C@@H]4c4ccccc4)[C@H](C(=O)N[C@H]4C[C@@H]4c4ccccc4)C3)cc2)C[C@H]1C(=O)N[C@H]1C[C@@H]1c1ccccc1,100,100,,
Cc1ccc(S(=O)(=O)n2cnc(C[C@H](NC(=O)OC(C)(C)C)C(=O)OCCCCCCCCCCCCNC(=O)[C@@H]3CN(C(=O)c4ccc(C(=O)N5C[C@@H](C(=O)N[C@H]6C[C@@H]6c6ccccc6)[C@H](C(=O)N[C@H]6C[C@@H]6c6ccccc6)C5)cc4)C[C@H]3C(=O)N[C@H]3C[C@@H]3c3ccccc3)c2)cc1,90,110,,
C#CCOCC(=O)OCCCCCCCCCCCCNC(=O)[C@@H]1CN(C(=O)c2ccc(C(=O)N3C[C@@H](C(=O)N[C@H]4C[C@@H]4c4ccccc4)[C@H](C(=O)N[C@H]4C[C@@H]4c4ccccc4)C3)cc2)C[C@H]1C(=O)N[C@H]1C[C@@H]1c1ccccc1,,110,30,
O=C(CNC(=O)c1ccc(C(=O)O)cc1)OCCCCCCCCCCCCNC(=O)[C@@H]1CN(C(=O)c2ccc(C(=O)N3C[C@@H](C(=O)N[C@H]4C[C@@H]4c4ccccc4)[C@H](C(=O)N[C@H]4C[C@@H]4c4ccccc4)C3)cc2)C[C@H]1C(=O)N[C@H]1C[C@@H]1c1ccccc1,100,60,,
CC(C)(C)OC(=O)N[C@@H](Cc1ccccc1)C(=O)OCCCCCCCCCCCCNC(=O)[C@@H]1CN(C(=O)c2ccc(C(=O)N3C[C@@H](C(=O)N[C@H]4C[C@@H]4c4ccccc4)[C@H](C(=O)N[C@H]4C[C@@H]4c4ccccc4)C3)cc2)C[C@H]1C(=O)N[C@H]1C[C@@H]1c1ccccc1,100,220,,
CC(C)(C)OC(=O)N1CCC[C@H]1C(=O)OCCCCCCCCCCCCNC(=O)[C@@H]1CN(C(=O)c2ccc(C(=O)N3C[C@@H](C(=O)N[C@H]4C[C@@H]4c4ccccc4)[C@H](C(=O)N[C@H]4C[C@@H]4c4ccccc4)C3)cc2)C[C@H]1C(=O)N[C@H]1C[C@@H]1c1ccccc1,90,100,,
CC(C)(C)OC(=O)NCCCCCCCCCCCCNC(=O)[C@@H]1CN(C(=O)c2ccc(C(=O)N3C[C@@H](C(=O)N[C@H]4C[C@@H]4c4ccccc4)[C@H](C(=O)N[C@H]4C[C@@H]4c4ccccc4)C3)cc2)C[C@H]1C(=O)N[C@H]1C[C@@H]1c1ccccc1,70,120,,
